Measurements taken from ChEMBL document CHEMBL1122607, “Heterocyclic analogues of chlorcyclizine with potent hypolipidemic activity” (J Med Chem, 1984).
Where “and” joins values, the source holds several entries; their conditions need not be identical. Equal entries are not always repeated.

How the values were obtained:
[1] = tested on: Rattus norvegicus; assay: Hypolipidemic activity was measured as reduction in rat serum cholesterol after oral administration in male Wistar rats at 100 mg / (kg day); format: functional
How it was run: (§1)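 Cholesterol-fed rats given the test compound orally by gavage on the last 3 days, with controls receiving vehicle (0.5% tragacanth mucilage). After overnight starvation, rats were killed under CO2 3 h after the last dose and bled by cardiac puncture. Serum cholesterol and triglyceride were measured by autoanalyzer and expressed as percentage reduction from control levels, with Student's t test.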

[2] = tested on: Rattus norvegicus; assay: Hypolipidemic activity was measured as reduction in rat serum triglyceride after oral administration in male Wistar rats at 100 mg / (kg day); format: functional; how it was run: as §1
[3] = tested on: Rattus norvegicus; assay: Hypolipidemic activity was measured as reduction in rat serum cholesterol after oral administration in male Wistar rats at 100 mg/(kg day); format: functional; how it was run: as §1
[4] = tested on: Rattus norvegicus; assay: Hypolipidemic activity was measured as reduction in rat serum cholesterol after oral administration in male Wistar rats at 30 mg / (kg day); format: functional; how it was run: as §1
[5] = tested on: Rattus norvegicus; assay: Hypolipidemic activity was measured as reduction in rat serum cholesterol after oral administration in male Wistar rats at 200 mg / (kg day); format: functional; how it was run: as §1
[6] = tested on: Rattus norvegicus; assay: Hypolipidemic activity was measured as reduction in rat serum triglyceride after oral administration in male Wistar rats at 30 mg / (kg day); format: functional; how it was run: as §1
[7] = tested on: Rattus norvegicus; assay: Hypolipidemic activity was measured as reduction in rat serum triglyceride after oral administration in male Wistar rats at 200 mg / (kg day); format: functional; how it was run: as §1
[8] = tested on: Rattus norvegicus; assay: Hypolipidemic activity was measured as reduction in rat serum triglyceride after oral administration in male Wistar rats at 10 mg / (kg day); format: functional; how it was run: as §1
[9] = tested on: Rattus norvegicus; assay: Hypolipidemic activity was measured as reduction in rat serum cholesterol after oral administration in male Wistar rats at 10 mg / (kg day); format: functional; how it was run: as §1
[10] = tested on: Rattus norvegicus; assay: Minimum effective dose (MED) is the dose (mg/kg)that cause significant reduction in serum cholesterol of 30% compared to concurrent controls.; format: functional; design: unit: mg/kg
How it was run: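 MED was calculated from the log dose/response curve as the dose giving a statistically significant 30% fall in serum cholesterol versus concurrent controls. Measured in the 3-day oral cholesterol-fed rat screen, or in a 2-week test: groups of eight young male Wistar rats on cholesterol/cholic acid-supplemented or normal diet, dosed orally by gavage daily for 14 days, vehicle 0.5% tragacanth mucilage.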

[11] = The therapeutic safety margin (TSM) is the ratio of the minimum lethal dose (mg/kg)to the MED; format: ADME, organism-based; conditions: in vivo
How it was run: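 Young male Wistar rats, eight per group, on cholesterol/cholic acid-supplemented or normal diet; graded oral gavage doses daily for 14 days; vehicle controls (0.5% tragacanth mucilage). Mortalities recorded to give the minimum lethal daily dose. After overnight fasting, serum cholesterol assayed by autoanalyzer. MED is the dose giving a significant (t test) 30% cholesterol fall, from the log dose/response curve. TSM = minimum lethal dose/MED.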

| SMILES | Reduction [1] [%] | Reduction [2] [%] | Reduction [3] | Reduction [4] [%] | Reduction [6] [%] | further results |
| --- | --- | --- | --- | --- | --- | --- |
| CCOC(=O)N1CCN(C(c2ccc(C(C)C)cc2)c2cc(C)ns2)CC1 (centres undefined) | 10 | 6 | – | – | – | – |
| Cc1cc(C(c2ccc(C(C)C)cc2)N2CCN(S(C)(=O)=O)CC2)sn1 (centres undefined) | 19 | 3 | – | – | – | – |
| Cc1cc(C(SCCN(C)C)c2ccc(C(C)C)cc2)sn1 (centres undefined) | – | 55 | 36% | – | – | – |
| Cc1cc(C(c2ccc(C3CCCCC3)cc2)N2CCN(C)CC2)sn1 (centres undefined) | – | 73 | 64% | 7 | – | – |
| CCCCCc1ccc(C(c2ccns2)N2CCN(C)CC2)cc1 (centres undefined) | – | – | – | 26 | 23 | Reduction [5]: 87%; Reduction [7]: 85% |
| Cc1cc(C(c2ccccc2)N2CCN(Cc3ccccc3)CC2)sn1 (centres undefined) | – | – | – | – | – | Reduction [5]: 26%; Reduction [7]: 56% |
| Cc1cc(C(c2cccc([N+](=O)[O-])c2)N2CCN(C)CC2)sn1 (centres undefined) | 2 | 17 | – | – | – | – |
| Cc1cc(C(c2ccc(Oc3ccccc3)cc2)N2CCN(C)CC2)sn1 (centres undefined) | – | 59 | 42% | 17 | 25 | – |
| Cc1cc(C(c2ccc(C(C)C)cc2)N2CCN(C(=O)c3ccccc3)CC2)sn1 (centres undefined) | 26 | 16 | – | – | – | – |
| Cc1cc(C(c2cccc(Cl)c2)N2CCN(C)CC2)sn1 (centres undefined) | – | 41 | 33% | – | – | – |
| Cc1cc(C(c2ccc(C(C)C)cc2)N2CCNCC2)sn1 (stereo in doubt; 66) | – | 73 | 68% | 59 | 23 | Reduction [8]: 4%; Reduction [9]: 38% |
| Cc1ccccc1C(c1nccn1C)N1CCN(C)CC1 (centres undefined) | 5 | 29 | – | – | – | – |
| Cc1noc(C)c1C(c1ccccc1Cl)N1CCN(C)CC1 (centres undefined) | – | 41 | 52% | 7 | 6 | – |
| COc1cccc(C(c2cc(C)ns2)N2CCN(C)CC2)c1 (centres undefined) | – | – | – | – | – | Reduction [5]: 3%; Reduction [7]: 2% |
| CCc1ccc(C(c2sncc2C)N2CCN(CCO)CC2)cc1 (centres undefined) | – | – | – | 45 | 51 | Reduction [8]: 3%; Reduction [9]: 15% |
| Cc1noc(C)c1C(c1ccc(C(C)C)cc1)N1CC[N+](C)(C)CC1 (centres undefined) | 1 | 28 | – | – | – | – |
| Cc1noc(C)c1C(OC1CCCN(C)C1)c1ccc(C(C)C)cc1 (centres undefined) | – | 52 | 79% | 38 | 16 | Reduction [8]: 12%; Reduction [9]: 32% |
| Cc1cc(C(c2ccccc2F)N2CCN(C)CC2)sn1 (centres undefined) | – | – | – | – | – | Reduction [5]: 25%; Reduction [7]: 57% |
| Cc1cc(C(c2ccc(C(C)C)cc2)N2CCOCC2)sn1 (centres undefined) | 7 | 10 | – | – | – | – |
| Cc1cc(C(OCCN(C)C)c2ccc(C(C)C)cc2)sn1 (centres undefined) | – | 41 | 45% | 3 | 36 | – |

| SMILES | Reduction [1] [%] | Reduction [2] [%] | Reduction [3] | Reduction [4] [%] | Reduction [6] [%] | further results |
| --- | --- | --- | --- | --- | --- | --- |
| CCCCOc1ccccc1C(c1cc(C)ns1)N1CCN(C)CC1 (centres undefined) | – | 67 | 74% | 32 | 57 | – |
| Cc1cc(C(c2ccc(C)c(C)c2)N2CCN(C)CC2)sn1 (centres undefined) | 11 | 1 | – | – | – | – |
| Cc1cc(C(c2ccc(C(C)C)cc2)N2CC(C)NC(C)C2)sn1 (centres undefined) | 16 | 32 | – | – | – | – |
| Cc1cc(C(c2ccc(OC(C)C)cc2)N2CCN(C)CC2)sn1 (centres undefined) | – | 31 | 33% | – | – | – |
| CN1CCN(C(c2ccccc2)c2ccc(Cl)cc2)CC1 (centres undefined) [CHLORCYCLIZINE] | – | – | – | – | – | MED [10]: 15; therapeutic safety margin (minimum lethal dose / MED) [11]: 10 |
| Cc1cc(C(c2ccc(C(C)C)cc2)N2CCCCC2)sn1 (centres undefined) | 16 | 1 | – | – | – | – |
| COc1ccc(C(c2cc(C)ns2)N2CCN(C)CC2)cc1 (centres undefined) | – | – | – | – | – | Reduction [5]: 0%; Reduction [7]: 23% |
| Cc1cc(C(N)c2ccc(C(C)C)cc2)sn1 (centres undefined) | – | – | – | – | – | Reduction [5]: 34%; Reduction [7]: 9% |
| Cc1cc(C(O)(c2ccc(C(C)C)cc2)C2CCN(C)CC2)sn1 (centres undefined) | – | 85 | 67% | 57 | 57 | Reduction [8]: 25%; Reduction [9]: 28% |
| CCOC(=O)C(C)(C)Oc1ccc(Cl)cc1 [CLOFIBRATE] | – | – | – | – | – | MED [10]: 200 |
| O=C(O)c1cccnc1 [NIACIN] | – | – | – | – | – | MED [10]: 400 |
| Cc1cc(C(c2ccc(C(C)(C)C)cc2)N2CCN(C)CC2)sn1 (centres undefined) | 25 | 20 | – | – | – | – |
| Cc1noc(C)c1C(OC1CCNCC1)c1ccc(C(C)C)cc1 (centres undefined) | – | 23 | 45% | 4 | 8 | – |
| Cc1cc(C(c2ccc(OCc3ccccc3)cc2)N2CCN(C)CC2)sn1 (centres undefined) | 11 | 34 | – | – | – | – |
| Cc1cnsc1C(c1ccccc1Cl)N1CCN(C)CC1 (centres undefined) | – | 90 | 80% | 44 | 10 | MED [10]: 20; Reduction [8]: 1%; therapeutic safety margin (minimum lethal dose / MED) [11]: < 20; Reduction [9]: 16% |
| Cc1cc(C(c2ccc(F)cc2)N2CCN(C)CC2)sn1 (centres undefined) | 11 | 15 | – | – | – | – |
| CCc1ccccc1C(c1cc(C)ns1)N1CCN(C)CC1 (centres undefined) | – | 88 | 81% | 71 | – | – |
| Cc1cc(C(c2ccccc2OC(C)C)N2CCN(C)CC2)sn1 (centres undefined) | – | 86 | 83% | – | – | – |
| CCc1ccc(C(c2ccns2)N2CCN(C)CC2)cc1 (centres undefined) | 32 | – | 74% and 58% | – | – | MED [10]: 10; therapeutic safety margin (minimum lethal dose / MED) [11]: < 20 |
| Cc1ccccc1C(c1c(C)noc1C)N1CCNCC1 (centres undefined) | – | 80 | 76% | 26 | 21 | Reduction [8]: 46%; Reduction [9]: 2% |

| SMILES | Reduction [1] [%] | Reduction [2] [%] | Reduction [3] | Reduction [4] [%] | Reduction [6] [%] | further results |
| --- | --- | --- | --- | --- | --- | --- |
| CCOc1ccccc1C(c1cc(C)ns1)N1CCN(C)CC1 (centres undefined) | 25 | 35 | – | – | – | – |
| Cc1cccc(C(c2cc(C)ns2)N2CCN(C)CC2)c1 (centres undefined) | 26 | 22 | – | – | – | – |
| Cc1cc(C(c2ccccc2C(C)C)N2CCN(C)CC2)sn1 (centres undefined) | – | – | – | 36 | 9 | – |
| Cc1cc(C(c2cccc(C(F)(F)F)c2)N2CCN(C)CC2)sn1 (centres undefined) | 8 | 30 | – | – | – | – |
| Cc1ccccc1C(c1sncc1C)N1CCN(C)CC1 (centres undefined) | – | 64 | 72% | – | – | – |
| CN1CCN(C(c2ccccc2)c2ccccn2)CC1 (centres undefined) | – | 74 | 81% | 22 | 16 | – |
| Cc1cc(C(c2ccc(C(C)C)cc2)C2CCN(C)CC2)sn1 (centres undefined) | – | 42 | 45% | 12 | 32 | – |
| Cc1cc(C(OCCN2CCCC2)c2ccc(C(C)C)cc2)sn1 (centres undefined) | 30 | 2 | – | – | – | – |
| COc1ccc(C(c2cc(C)ns2)N2CCN(C)CC2)cc1OC (centres undefined) | – | – | – | – | – | Reduction [5]: 7%; Reduction [7]: 4% |
| Cc1noc(C)c1C(c1ccccc1Cl)N1CCNCC1 (centres undefined) | – | 97 | 87% | 14 | 62 | – |
| CN1CCN(C(c2ccccc2Cl)c2nccn2C)CC1 (centres undefined) | – | – | – | – | – | Reduction [5]: 53%; Reduction [7]: 64% |
| Cc1nc(C)c(C(c2ccccc2Cl)N2CCN(C)CC2)s1 (centres undefined) | – | 79 | 78% | – | – | – |
| Cc1cnsc1C(c1ccc(CC(C)C)cc1)N1CCN(CCO)CC1 (centres undefined) | – | 97 | 85% | 86 | 81 | MED [10]: 6; Reduction [8]: 48%; Reduction [9]: 48% |
| CC(C)c1ccc(C(c2ccns2)N2CCN(CCO)CC2)cc1 (centres undefined) | – | 89 | 74% | 80 | 49 | MED [10]: 5; therapeutic safety margin (minimum lethal dose / MED) [11]: 40 |
| Cc1cc(C(c2ccc(C(C)C)cc2)N2CCN(CCO)CC2)sn1 (centres undefined) | – | 73 | 73% | 67 | 14 | MED [10]: 15; Reduction [8]: 0%; therapeutic safety margin (minimum lethal dose / MED) [11]: 20; Reduction [9]: 23% |
| Cc1ccc(C(c2sncc2C)N2CCN(C)CC2)cc1C (centres undefined) | – | 73 | 74% | 15 | 9 | Reduction [8]: 21%; Reduction [9]: 20% |
| Cc1cc(C(Nc2cccnc2)c2ccc(C(C)C)cc2)sn1 (centres undefined) | 16 | 5 | – | – | – | – |
| Cc1ccc(C(c2cc(C)ns2)N2CCN(C)CC2)cc1 (centres undefined) | 9 | – | – | – | – | – |
| CC(C)OC(=O)C(C)(C)Oc1ccc(C(=O)c2ccc(Cl)cc2)cc1 [FENOFIBRATE] | – | – | – | – | – | MED [10]: 200 |
